The record followed here is ChEMBL document CHEMBL1132193, “Fluorescent pseudo-peptide linear vasopressin antagonists: design, synthesis, and applications” (J Med Chem, 1999).

Where a SMILES comes first, the peptide text is derived from it. [ ]: non-standard residue; d: D form. The star is where a group is joined. X1 = O=C(Cc1ccc(O)cc1)*

One experiment concerns the target T1, Oxytocin receptor (Homo sapiens, UniProt P30559).
T1 sequence (P30559 whole entry): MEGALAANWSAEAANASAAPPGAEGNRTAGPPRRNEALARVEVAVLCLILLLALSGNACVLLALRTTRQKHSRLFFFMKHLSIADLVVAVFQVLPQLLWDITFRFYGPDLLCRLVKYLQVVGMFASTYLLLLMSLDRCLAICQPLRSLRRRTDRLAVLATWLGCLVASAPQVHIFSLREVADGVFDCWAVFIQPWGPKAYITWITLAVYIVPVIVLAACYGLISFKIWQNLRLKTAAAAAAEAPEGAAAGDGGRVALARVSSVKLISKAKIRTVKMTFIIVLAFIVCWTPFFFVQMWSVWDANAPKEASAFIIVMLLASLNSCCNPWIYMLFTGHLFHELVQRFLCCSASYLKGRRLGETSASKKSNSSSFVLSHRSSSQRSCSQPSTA
Description: The inhibition constant (Ki(nM)) by displacement of [125I]- HO-LVA radiolabeled ligand using membranes of CHO cells of human Oxytocin receptor. The format is cell membranes.

Experiment [1] concerns the target T2, Vasopressin V1b receptor (Homo sapiens, UniProt P47901).
T2 sequence (P47901 whole entry): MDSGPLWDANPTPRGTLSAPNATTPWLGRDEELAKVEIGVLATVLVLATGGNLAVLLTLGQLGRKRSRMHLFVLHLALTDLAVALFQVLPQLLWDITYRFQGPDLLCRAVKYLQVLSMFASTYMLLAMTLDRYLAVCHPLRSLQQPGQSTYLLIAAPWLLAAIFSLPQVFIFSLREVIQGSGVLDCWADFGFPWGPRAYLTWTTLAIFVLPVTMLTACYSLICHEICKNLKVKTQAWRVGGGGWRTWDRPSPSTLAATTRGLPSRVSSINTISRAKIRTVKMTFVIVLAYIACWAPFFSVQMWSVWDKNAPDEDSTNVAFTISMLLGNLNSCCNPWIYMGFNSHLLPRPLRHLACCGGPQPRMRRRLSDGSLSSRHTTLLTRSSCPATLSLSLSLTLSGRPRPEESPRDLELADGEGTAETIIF
Briefly: The inhibition constant (Ki(nM)) by displacement of [125I]- HO-LVA radiolabeled ligand using membranes of CHO cells of human Vasopressin V1b receptor. It counts as cell membranes. In a few lines:
(§1)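 Human V1b receptor in CHO cell membranes; competition against 1 nM [125I]HO-LVA. Membranes at 0.5–1 μg protein/assay, 1 h at 30 °C. Competitor spanned 1 pM to 10 μM; nonspecific binding with 1 μM unlabeled ligand. Ki = IC50/(1+[*L]/Kd) by nonlinear least-squares fit, ≥3 assays in triplicate.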

In experiment [2] the target is T3, Vasopressin V2 receptor (Homo sapiens, UniProt P30518). Briefly: The inhibition constant (Ki(nM)) by displacement of [125I]- HO-LVA radiolabeled ligand using membranes of CHO cells of human Vasopressin V2 receptor. It counts as cell membranes. In general terms: In a radioligand displacement assay an active substance lowers the binding of a labelled ligand.
T3 sequence (P30518 whole entry): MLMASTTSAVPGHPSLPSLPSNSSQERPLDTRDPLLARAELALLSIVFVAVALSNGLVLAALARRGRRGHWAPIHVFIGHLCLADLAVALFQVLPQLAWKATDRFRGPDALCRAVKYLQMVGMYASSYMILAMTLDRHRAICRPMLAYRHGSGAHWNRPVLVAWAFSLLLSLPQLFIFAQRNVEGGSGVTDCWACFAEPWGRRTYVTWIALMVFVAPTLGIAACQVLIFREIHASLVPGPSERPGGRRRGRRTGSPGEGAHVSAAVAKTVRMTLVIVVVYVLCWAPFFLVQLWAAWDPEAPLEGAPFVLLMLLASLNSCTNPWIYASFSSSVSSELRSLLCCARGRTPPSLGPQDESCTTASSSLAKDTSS
A further experiment deals with Vasopressin V1a receptor (Homo sapiens, UniProt P37288). Briefly: Displacement of [125I]- HO-LVA from human Vasopressin V1a receptor in membranes of CHO cells. The format is cell membranes. An outline of the steps:
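CHO membranes expressing human V1a receptor (0.5–1 μg protein/assay), 50–70 pM [125I]HO-LVA. Incubated 1 h at 30 °C, equilibrium by 30 min. Competitor 1 pM to 10 μM; 1 μM unlabeled ligand defined nonspecific binding. Ki = IC50/(1+[*L]/Kd), nonlinear least-squares; at least three assays in triplicate.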

The target of experiment [3] is T2, Vasopressin V1b receptor. Briefly: Compound was tested for its ability to displace [125I]- HO-LVA ligand from human Vasopressin V1b receptor in the membranes of CHO cells. It counts as cell membranes. An outline of the steps: as §1
For experiment [4], the target named is T3, Vasopressin V2 receptor. Briefly: Compound was tested for its ability to of [125I]- HO-LVA radiolabeled ligand using membranes of CHO cells of human Vasopressin V2 receptor. The format is cell-based.

Vasopressin V1a receptor, sequence (P37288 whole entry): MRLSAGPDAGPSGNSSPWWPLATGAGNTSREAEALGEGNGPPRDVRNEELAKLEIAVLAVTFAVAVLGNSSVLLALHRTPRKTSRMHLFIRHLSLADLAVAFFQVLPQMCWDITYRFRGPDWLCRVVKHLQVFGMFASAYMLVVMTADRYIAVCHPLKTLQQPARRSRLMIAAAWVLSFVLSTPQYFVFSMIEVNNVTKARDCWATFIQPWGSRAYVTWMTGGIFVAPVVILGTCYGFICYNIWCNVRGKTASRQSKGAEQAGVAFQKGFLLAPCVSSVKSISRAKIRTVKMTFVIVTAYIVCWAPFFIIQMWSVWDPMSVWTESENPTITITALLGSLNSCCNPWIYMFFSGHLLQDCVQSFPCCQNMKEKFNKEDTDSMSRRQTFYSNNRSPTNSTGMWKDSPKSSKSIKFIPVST

Turning to `COc1ccc(C[C@@H](NC(=O)Cc2ccccc2)C(=O)N[C@@H](Cc2ccccc2)C(=O)N[C@@H](CCC(N)=O)C(=O)N[C@@H](CC(N)=O)C(=O)N[C@@H](CCCN=C(N)N)C(=O)N2CCC[C@H]2C(=O)N[C@@H](CCCN=C(N)N)C(N)=O)cc1`, the inhibitory constant (Ki) on Oxytocin receptor (cho) worked out at 1.1 nM; at Vasopressin V1b receptor [1] (cho), 9.4 nM; at Vasopressin V2 receptor [2] (cho), 282 nM; at Vasopressin V1a receptor (cho) it was 0.8 nM.
At Vasopressin V1a receptor, `COc1ccc(C[C@@H](NC(=O)CCc2ccc(O)cc2)C(=O)N[C@@H](Cc2ccccc2)C(=O)N[C@@H](CCC(N)=O)C(=O)N[C@@H](CC(N)=O)C(=O)N[C@@H](CCCCNC(=O)c2ccc3c(c2)C2(OC3=O)c3ccc(N(C)C)cc3Oc3cc(N(C)C)ccc32)C(=O)N2CCC[C@H]2C(=O)N[C@@H](CCCNC(=N)N)C(N)=O)cc1` yielded a Ki of 3.3 nM.
With `COc1ccc(C[C@@H](NC(=O)CCc2ccc(O)cc2)C(=O)N[C@@H](Cc2ccccc2)C(=O)N[C@@H](CCC(N)=O)C(=O)N[C@@H](CC(N)=O)C(=O)N[C@@H](CCCCNC(=O)c2ccc3c(c2)C(=O)OC32c3ccc(N(C)C)cc3Oc3cc(N(C)C)ccc32)C(=O)N2CCC[C@H]2C(=O)N[C@@H](CCCNC(=N)N)C(N)=O)cc1`, the inhibition constant Ki at Vasopressin V1a receptor turned out to be 1.3 nM.
At Vasopressin V1a receptor (cho), `CCN(CC)c1ccc2c(-c3ccccc3C(=O)N[C@H](Cc3ccc(OC)cc3)C(=O)N[C@@H](Cc3ccccc3)C(=O)N[C@@H](CCC(N)=O)C(=O)N[C@@H](CC(N)=O)C(=O)N[C@@H](CCCNC(=N)N)C(=O)N3CCC[C@H]3C(=O)N[C@@H](CCCNC(=N)N)C(=O)N[C@@H](Cc3ccc(O)cc3)C(N)=O)c3ccc(=[N+](CC)CC)cc-3oc2c1` returned an inhibitory constant (Ki) of more than 500 nM.
Regarding `COc1ccc(C[C@@H](NC(=O)CCc2ccc(O)cc2)C(=O)N[C@@H](Cc2ccccc2)C(=O)N[C@@H](CCC(N)=O)C(=O)N[C@@H](CC(N)=O)C(=O)N[C@@H](CCCCNC(=O)c2ccc3c(c2)C(=O)OC32c3ccc(O)cc3Oc3cc(O)ccc32)C(=O)N2CCC[C@H]2C(=O)N[C@@H](CCCNC(=N)N)C(N)=O)cc1`, the Ki at Vasopressin V1a receptor came to 5.6 nM.
For `COc1ccc(C[C@@H](NC(=O)CCc2ccc(O)cc2)C(=O)N[C@@H](Cc2ccccc2)C(=O)N[C@@H](CCC(N)=O)C(=O)N[C@@H](CC(N)=O)C(=O)N[C@@H](CCCNC(=N)N)C(=O)N2CCC[C@H]2C(=O)N[C@@H](CCCCNC(=O)c2ccc3c(c2)C(=O)OC32c3ccc(O)cc3Oc3cc(O)ccc32)C(N)=O)cc1`, the inhibition constant Ki amounted to 1.6 nM on Oxytocin receptor, 142 nM at Vasopressin V1b receptor [1], 9200 nM on Vasopressin V2 receptor [2] and 0.17 nM on Vasopressin V1a receptor.
For `COc1ccc(C[C@@H](NC(=O)CCc2ccc(O)cc2)C(=O)N[C@@H](Cc2ccccc2)C(=O)N[C@@H](CCC(N)=O)C(=O)N[C@@H](CC(N)=O)C(=O)N[C@@H](CCCNC(=N)N)C(=O)N2CCC[C@H]2C(=O)N[C@@H](CCCCNC(=O)c2ccc3c(c2)C2(OC3=O)c3ccc(O)cc3Oc3cc(O)ccc32)C(N)=O)cc1`, at Vasopressin V1a receptor, the inhibition constant (Ki) is 0.23 nM.
On Vasopressin V1a receptor, `COc1ccc(C[C@@H](NC(=O)CCc2ccc(O)cc2)C(=O)N[C@@H](Cc2ccccc2)C(=O)N[C@@H](CCC(N)=O)C(=O)N[C@@H](CC(N)=O)C(=O)N[C@@H](CCCNC(=N)N)C(=O)N2CCC[C@H]2C(=O)N[C@@H](CCCCNC(=O)c2ccc3c(c2)C2(OC3=O)c3ccc(N(C)C)cc3Oc3cc(N(C)C)ccc32)C(N)=O)cc1` came in with a Ki of 0.17 nM.
With `COc1ccc(C[C@@H](NC(=O)CCc2ccc(O)cc2)C(=O)N[C@@H](Cc2ccccc2)C(=O)N[C@@H](CCC(N)=O)C(=O)N[C@@H](CC(N)=O)C(=O)N[C@@H](CCCNC(=N)N)C(=O)N2CCC[C@H]2C(=O)N[C@@H](CCCCNC(=O)c2ccc3c(c2)C(=O)OC32c3ccc(N(C)C)cc3Oc3cc(N(C)C)ccc32)C(N)=O)cc1`, the Ki was 1.2 nM at Oxytocin receptor, 27 nM at Vasopressin V1b receptor [1], 7500 nM on Vasopressin V2 receptor [2] and 0.07 nM at Vasopressin V1a receptor.
For the compound `COc1ccc(C[C@@H](NC(=O)Cc2ccc(O)cc2)C(=O)N[C@@H](Cc2ccccc2)C(=O)N[C@@H](CCC(N)=O)C(=O)N[C@@H](CC(N)=O)C(=O)N[C@@H](CCCN=C(N)N)C(=O)N2CCC[C@H]2C(=O)N[C@@H](CCCN=C(N)N)C(N)=O)cc1` (X1-[dY](Me)FQNRPR-NH2), the Ki stood at 2.7 nM at Oxytocin receptor, 5.9 nM on Vasopressin V1b receptor [3], 0.08 nM on Vasopressin V1a receptor and 137 nM on Vasopressin V2 receptor [4].

Broadly, the Ki is the equilibrium dissociation constant of an inhibitor or competing ligand from its target. High values mean weaker binding, low ones tighter binding.
